pEC50, pKd: −log10 of the molar value. Where a name gives a salt, the structure may show the parent alone. Read-outs that look alike come from different tables or passages of the source. One block for each molecule: values may come before it.
Assays:
[1] = biological target: T1, mouse Elp2 protein (Mus musculus, UniProt Q91WG4); assay: SPRi affinity measurement of chip-immobilized library compounds to Elp2 protein; type: binding
T1 sequence (Q91WG4 1-831): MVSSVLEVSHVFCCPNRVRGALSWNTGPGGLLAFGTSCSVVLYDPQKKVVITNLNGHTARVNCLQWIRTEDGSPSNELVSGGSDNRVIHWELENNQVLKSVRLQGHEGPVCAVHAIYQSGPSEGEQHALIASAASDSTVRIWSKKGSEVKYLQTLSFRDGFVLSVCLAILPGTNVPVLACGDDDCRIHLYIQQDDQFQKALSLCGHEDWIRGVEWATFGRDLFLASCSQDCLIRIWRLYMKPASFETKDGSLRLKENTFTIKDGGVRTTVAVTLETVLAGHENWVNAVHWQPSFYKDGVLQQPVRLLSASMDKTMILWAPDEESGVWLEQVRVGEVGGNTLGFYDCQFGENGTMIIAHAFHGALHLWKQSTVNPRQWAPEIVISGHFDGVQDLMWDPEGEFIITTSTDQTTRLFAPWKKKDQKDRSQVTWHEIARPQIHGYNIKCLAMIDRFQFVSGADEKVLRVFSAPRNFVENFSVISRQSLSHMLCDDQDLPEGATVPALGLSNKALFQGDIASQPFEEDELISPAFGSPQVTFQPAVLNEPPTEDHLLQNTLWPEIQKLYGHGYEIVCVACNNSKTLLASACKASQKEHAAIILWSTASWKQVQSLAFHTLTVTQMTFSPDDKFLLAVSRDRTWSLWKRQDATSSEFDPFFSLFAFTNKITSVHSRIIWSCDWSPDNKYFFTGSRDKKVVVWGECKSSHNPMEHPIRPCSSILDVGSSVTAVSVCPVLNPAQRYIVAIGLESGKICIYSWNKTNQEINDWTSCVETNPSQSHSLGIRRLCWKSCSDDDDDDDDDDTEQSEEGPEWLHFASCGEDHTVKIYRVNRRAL

[2] = system: melanoma cells bearing B-Raf^V600E; settings: cited from earlier work
[3] = system: MC3T3-E1 cells; assay: Mineralization assessment by Alizarin Red S staining, SD model; type: cell-based, mouse; settings: MC3T3-E1, day 35, with TNF-α, vs negative control (p < 0.05)
[4] = system: C2C12 cells; assay: Q-PCR of osteogenic differentiation marker genes, ID model; type: cell-based, mouse; settings: C2C12, day 7, with TNF-α
How it was run: (§1)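 On day 7 after day-0 treatment (5 ng mL−1 TNF-α ± test compound; C2C12 also with 100 ng mL−1 BMP-2), 2 × 10^5 cells harvested. Total RNA by TRIzol, column-purified and DNase-treated; 0.25 μg reverse transcribed. COL-I, ALP, OCN, BMP-2, RUNX-2 and OSX measured by real-time Q-PCR with gene-specific primers. Normalised to β-actin by ΔΔCt. Triplicate.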

[5] = system: B-Raf^V600E dependented tumor xenograft models; settings: orally dosed, without evidence of cytotoxicity; cited from earlier work
[6] = system: MC3T3-E1 cells; assay: Q-PCR of osteogenic differentiation marker genes, SD model; type: cell-based, mouse; settings: MC3T3-E1, day 7, with TNF-α
How it was run: as §1

[7] = system: C2C12 cells; assay: ALP staining and activity, inflammatory differentiation; type: cell-based; settings: Mus musculus, C2C12, read-out: EC50 based on ALP activity
[8] = system: MC3T3-E1 cells; assay: ALP staining and activity, self-differentiation; type: cell-based; settings: Mus musculus, MC3T3-E1, read-out: EC50 based on ALP activity
How it was run: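 MC3T3-E1 cells in DMEM with 10% FBS and 1% penicillin/streptomycin at 37 °C, 5% CO2; plated at 50% confluence, 24 h. No inducer. On day 0, given ddH2O solvent or 5 ng mL−1 TNF-α ± test compound at eleven levels (10 nM–800 μM). On day 7: kit ALP stain; ALP activity by OD 405 nm, per μg BCA total protein; EC50 from ALP activity. Mean ± SEM, triplicate.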

[9] = system: C2C12 cells; assay: Mineralization assessment by Alizarin Red S staining, ID model; type: cell-based, mouse; settings: C2C12, day 35, with TNF-α, vs negative control (p < 0.05)
[10] = SPRi, Elp2 200-3200 nM, 1:1 Langmuir binding

- pEC50 [7]: 4.99
- pEC50 [8]: 4.78
Molecule: CCCS(=O)(=O)Nc1ccc(F)c(C(=O)c2c[nH]c3ncc(Cl)cc23)c1F [PLX-4720]
- ERK phosphorylation [2]: significantly inhibits
- Mineralization, Alizarin Red S stained spots [3]: more stained spots compared with the negative control
- mRNA expression levels of COL-I, ALP, OCN, BMP-2, RUNX-2 and OSX [4]: elevated
- tumor growth [5]: tumor growth delays
- mRNA expression levels of COL-I, ALP, OCN, BMP-2, RUNX-2 and OSX [6]: elevated
- Mineralization, Alizarin Red S stained spots [9]: more stained spots compared with the negative control

- pKd [1]: 5.60
- koff [1]: 0.000462 s⁻¹
- kon [1]: 182 M⁻¹ s⁻¹
Molecule: Cn1nnc2c(C(N)=O)ncn2c1=O [Temozolomide]

- pKd [1, 10]: 6.32
- koff [1, 10]: 2.59e-05 s⁻¹
- kon [1, 10]: 53.8 M⁻¹ s⁻¹
Molecule: RK-33

More lines, now with the values behind:

Molecule: CC(C)N(CCC(c1ccccc1)c1cc(CO)ccc1O)C(C)C (centres unmarked) [5-Hydroxymethyl tolterodine]
- pKd [1, 10]: 5.83
- koff [1, 10]: 0.0166 s⁻¹
- kon [1, 10]: 11300 M⁻¹ s⁻¹

Molecule: CNC[C@H](O)c1ccc(O)c(O)c1 [Epinephrine bitartrate]
- pKd [1]: 6.17
- koff [1]: 0.000529 s⁻¹
- kon [1]: 783 M⁻¹ s⁻¹

Molecule: O=C1O[C@H](CO)[C@@H](O)[C@H](O)[C@H]1O [Gluconolactone]
- pKd [1]: 4.51
- koff [1]: 0.0819 s⁻¹
- kon [1]: 2640 M⁻¹ s⁻¹

Molecule: CC(C)NCC(O)c1ccc(O)c(O)c1 (centres unmarked) [Isoprenaline hydrochloride]
- pKd [1]: 5.34
- koff [1]: 0.00454 s⁻¹
- kon [1]: 987 M⁻¹ s⁻¹

From paper PMC9059734 (RSC Advances, 2019)
